CHOP UPR activ – activators of apoptotic CHOP UPR arm, primary screen, cell-based, CHO-CHOP luciferase reporter, luminescence, uHTS. UPR activation; percent of tunicamycin response over DMSO baseline. activation, % at 10 µM. 0.34% of 330,000 active. AID 449763, 2010;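 active = at 10 µM dose, activation of 40% or more, normalized to positive control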;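 note: 100% = tunicamycin at 10 µg/mL and 0% = DMSO alone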
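assay system = CHO CHOP reporter cells | amount = 500 CHO-CHOP cells per well | buffer or medium = F12 with 10% FBS | incubation = 16-18 h cell attachment, then 6 h compound exposure, 37 °C | detection = luminescence read with Steady-Glo | read-out = percent activation relative to tunicamycin control | controls = tunicamycin high control, DMSO low control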
CHOP inh – inhibitors of CHOP promoter induction, primary screen, cell-based, unfolded protein response, luciferase reporter. CHO-K1 CHOP-promoter luciferase, tunicamycin-induced, 15-18 h. inhibition, % at 10 µM. 3.8% of 220,000 active. AID 2732, 2010;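 active = compounds that reduced the stress-induced luciferase reporter signal by more than about 70% of percent inhibition, limit read from the data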;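 note: 0% = tunicamycin plus vehicle and 100% = wells without tunicamycin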
Jurkat NFkB inh – inhibitors of induced NF-kB luciferase reporter, primary screen, TCR NF-kB activation inhibitor project, cell-based, luminescence, uHTS | Jurkat, PMA/ionomycin-induced NF-kB luciferase reporter | inhibition, % at 4 µM | 0.53% of 330,000 active; in the data active = inhibition above about 50%
697 NFkB inh – inhibitors of PMA/ionomycin-induced NF-kB reporter, 697 cells, primary screen, B-cell NF-kB inhibitor project, cell-based, luminescence, uHTS; 697 B-cell NF-kB luciferase reporter, 16 h; inhibition, % at 4 µM; 0.33% of 330,000 active; in the data active = inhibition above about 35%
Gli-Sufu block – Gli-Sufu pathway antagonists, primary screen, luciferase luminescence, Sufu-KO-LIGHT cells, uHTS; 0.74% of 340,000 active; AID 588413, 2011; inhibition, % at 5 µM; Sufu-KO-LIGHT fibroblasts, Gli luciferase reporter luminescence;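 active = inhibition above about 55%, limit read from the data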;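 note: 0% = DMSO-treated cells and 100% = wells with medium but no cells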
XBP1 UPR activ – activators of adaptive XBP1 UPR arm, primary screen, cell-based, CHO-XBP1 luciferase reporter, luminescence, uHTS; IRE1-XBP1 UPR activation; percent of tunicamycin response, DMSO as zero; activation, % at 20 µM; 0.33% of 330,000 active; AID 463104, 2010;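 active = versus positive control, 20 µM dose yields 30% or more activation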;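 note: 100% = tunicamycin at 10 µg/mL and 0% = DMSO only wells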
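assay system = CHO-XBP1 luciferase reporter cells | amount = 1000 cells/well | buffer or medium = F12 plus 10% FBS | compound dosing = single point, 20 µM final compound, 1% DMSO | incubation = 16-18 h cell attachment at 37 °C, then 6 h compound exposure | detection = Steady-Glo luminescence read | controls = tunicamycin 10 µg/mL and vehicle-only wells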
Gli antag conf – Gli-SUFU pathway antagonists, confirmation, single concentration, luciferase luminescence, Sufu-KO-LIGHT cells | shares compounds with Gli-Sufu block | Gli luciferase reporter | inhibition, % at 5 µM | 40% of 2,500 active | AID 602428, 2012;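 active = mean inhibition at 5 µM reaching about 45%, limit read from the data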;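 note: plate controls were DMSO-treated cells for no effect and wells lacking cells for full effect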
Gli cytotox – cytotoxicity in Sufu-KO-LIGHT cells, confirmation, cytotoxicity control for Gli-SUFU antagonist project, cell-based, ATP luminescence, single concentration; 32% of 2,500 active; shares compounds with Gli-Sufu block; cytotoxicity, % at 5 µM; AID 651994, 2013;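 active = mean cytotoxicity at 5 µM above about 25%, limit read from the data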;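 note: cells exposed to compound overnight for roughly 16 to 18 hours; plate controls were DMSO wells with cells for no effect and medium without cells for full effect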
Wnt3a counter – Wnt3a reporter signal inhibition, confirmation, counter-screen for Gli-SUFU antagonist project, Wnt-LIGHT cells, luminescence, single concentration; shares compounds with Gli-Sufu block; Wnt3a-driven luciferase reporter; inhibition, % at 6.25 µM; 20% of 2,500 active; AID 651995, 2013;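 active = mean inhibition above about 25%, limit read from the data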
An asterisk follows results filed as active; x = no result shown. Only some compounds are listed: those with a hit (about 3.9% of all), similar ones and a draw of the others.

SMILES | CHOP UPR activ | CHOP inh | Jurkat NFkB inh | 697 NFkB inh | Gli-Sufu block | XBP1 UPR activ | Gli antag conf | Gli cytotox | Wnt3a counter
Cc1ccc(-n2ncc(N(C)C)c(Cl)c2=O)cc1 | -2 | 28 | -86 | -133 | -68 | -5 | x | x | x
CCNc1nc2c(c(=O)n(C)c(=O)n2C)n1Cc1ccc(Cl)cc1 | 0 | x | 28 | 1 | 71* | -3 | 61* | 31* | 40*
Cn1cccc1C(=O)OCC(=O)Nc1ccc2c(c1)OCO2 | 7 | -13 | -73 | 4 | 9 | 1 | x | x | x
CS(=O)(=O)c1nc(S(=O)(=O)c2ccc(Cl)cc2)c(NCCCn2ccnc2)s1 | 1 | x | 5 | -7 | 57* | -1 | 11 | 6 | 3
OC(Cc1ccnc2ccccc12)C(Cl)(Cl)Cl (stereo not drawn) | x | x | x | x | 9 | x | x | x | x
COc1ccc(Oc2nc(C)cc(C)c2C#N)cc1 | 8 | 14 | 2 | 1 | 9 | 0 | x | x | x
O=C(Nc1cccc(Cl)c1)Nc1nnc(-c2ccncc2)s1 | 3 | 92* | 9 | -107 | 57* | -1 | 61* | 19 | 69*
COc1ccc(C(=O)/C(C#N)=N/Nc2ccccc2[N+](=O)[O-])cc1 | 1 | 22 | 41 | -117 | -6 | 1 | x | x | x
CCCCc1ccc(N=N/C(C(=O)Nc2cc(OC)c(NC(C)=O)cc2OC)=C(/C)O)cc1 | 1 | -2 | 15 | 4 | 64* | -2 | 16 | 4 | -40
Cc1nn(C(C)(C)C)c(OC(=O)c2ccco2)c1Sc1ccccc1 | 1 | 75* | -2 | 18 | 92* | 1 | 36 | 4 | 0
N#Cc1ccsc1NC(=O)CCN1CCN(C(c2ccccc2)c2ccccc2)CC1 | 4 | x | -5 | 3 | 53 | -2 | 21 | 0 | -17
COC(=O)CCC(=O)Nc1ccc(S(=O)(=O)Nc2nc(C)cc(C)n2)cc1 | 3 | x | 10 | 8 | 13 | -3 | x | x | x
CC(N=C1NS(=O)(=O)c2ccccc21)C(=O)OCC(=O)N(C)C1CCS(=O)(=O)C1 (stereo not drawn) | 0 | x | 5 | -2 | 86* | -1 | 14 | -5 | 14
CCN1CCCC1CNC(=O)c1cc2c(C)nc3ccccc3c2o1 (stereo not drawn) | 1 | x | -35 | 4 | 5 | 0 | x | x | x
O=C(Nc1nc2ccccc2s1)c1ccc(Cl)s1 | 9 | 44 | -123 | -217 | -93 | 3 | x | x | x
COc1ccc(Br)cc1C(=O)NC(=S)Nc1ccc(CN2CCOCC2)cc1 | 0 | x | -29 | -59 | 50 | 2 | 20 | 12 | -17
Cc1cc(C)nc(/N=C(\N)Nc2ccc(-c3ccccc3)cc2)n1 | 0 | 56 | 40 | -38 | 67* | 5 | 37 | 18 | -95
Cc1ccc(NC(=O)c2ccc(Cl)c(S(=O)(=O)N3CCCC3)c2)nc1 | 2 | x | 1 | -13 | 2 | 0 | x | x | x
COC(=O)c1cc(S(=O)(=O)N2CCN(c3ccc(C(C)=O)cc3)CC2)c[nH]1 | -1 | x | 9 | -11 | 62* | -6 | 19 | -1 | -27
C=C1C(=O)OC2C=C(CO)C3OC3C3OC3(C)CC(OC(=O)/C(=C/C)COC(C)=O)C12 (stereo not drawn) | x | x | x | x | 68* | x | 61* | 19 | 57*
